Screening results deposited in PubChem by several laboratories.
ARNT-TACC3 inh – disruptors of human ARNT/TACC3 interaction; AlphaScreen His-ARNT PAS-B/GST-TACC3 binding, luminescence; TACC3 fragment carries E629A point mutation; inhibition, % at 9.99 µM; hit rate 0.66% among 390,000;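 active = mean inhibition of replicates at least 50% and at least half of replicates each reaching 50%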;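 also: 0% = complete ARNT plus TACC3 wells and 100% = ARNT alone without TACC3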
UCH37 inh – human UCH37 deubiquitinating enzyme inhibition. hit rate 0.33% among 330,000. inhibition, % (test concentration not listed). purified proteasome/UCH37, Ub-AMC cleavage fluorescence;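 active = mean inhibition over replicate wells above about 20%, limit read from the data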;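 also: 0% = compound-free wells with enzyme and 100% = wells lacking proteasome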
Target sequence (Q9Y5K5 whole entry, looked up): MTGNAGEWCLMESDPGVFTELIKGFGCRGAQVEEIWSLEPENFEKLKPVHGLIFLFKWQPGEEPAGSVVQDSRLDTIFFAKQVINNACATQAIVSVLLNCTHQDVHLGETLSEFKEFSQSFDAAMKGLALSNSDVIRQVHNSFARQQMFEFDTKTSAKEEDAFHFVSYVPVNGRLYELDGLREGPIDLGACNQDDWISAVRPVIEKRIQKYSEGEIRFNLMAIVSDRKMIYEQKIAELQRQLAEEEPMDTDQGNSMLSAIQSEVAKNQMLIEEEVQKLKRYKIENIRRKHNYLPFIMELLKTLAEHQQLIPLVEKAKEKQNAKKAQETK
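Schedule: 30 min plus 25 min, room temperature / Material: human UCH37 within purified proteasomes / Technique: AMC fluorescence intensity at 355/460 nm / Buffer or medium: pH 7.4 Tris-HCl (50 mM) with ovalbumin, ATP-MgCl2, DTT / Controls: wells without proteasome as full block, compound-free enzyme plus substrate as uninhibited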
Cardiac RTF inh – cardiac RTF calcium desensitization; IANBD-labeled cardiac RTF, Ca2+ fluorescence; hit rate 0.12% among 340,000; P19429+P45379; inhibition, % at 7.15 µM;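 active = inhibition above the mean inhibition of all tested compounds plus 3 SD, cut at about 17% in these data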;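 also: assay run at fixed EC70 calcium of 1.6 mM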
Efflux pump inh – antifungal efflux pump inhibition, Nile Red retention. AID 485275. S. cerevisiae Candida pump triplex. hit rate 0.44% among 330,000. inhibition, % at 10 µM;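 active = plate passing quality check with inhibition over a set limit, or well fluorescence over plate mean plus 4 SD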;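 also: Nile Red retained in pooled yeast measured as flow cytometry median fluorescence; 0% = buffer negative control and 100% = Enniatin B positive control; higher means more Nile Red kept so more efflux inhibition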
RTF Ca sens act – increases calcium sensitivity of human cardiac regulated thin filaments; IANBD-labeled TnC RTF fluorescence at EC20 calcium; 0% EC20 calcium, 100% full calcium; AID 493008; activation, % at 7.2 µM; P19429+P45379; hit rate 0.24% among 340,000;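 active = activation above the mean over all tested compounds plus 3 SD, cut at about 30% in these data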;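 also: rise in fluorescence read as greater calcium sensitivity of cardiac thin filaments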
SUMO Mot1 rescue – SUMOylation pathway inhibition by Mot1-301 growth rescue | S. cerevisiae Mot1-301 growth rescue, ATP luminescence, 38.5C; percent above DMSO median, 100 means doubled | growth rescue, % at 18.8 µM | hit rate 1% among 320,000 | AID 2716;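 active = every valid replicate shows activation above 250% relative to neutral control wells; inactive = the rest, any valid replicate at or below 250%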;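 also: OY570 slx delta 5 strain wells were the positive control but not used for scaling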
Yeast Mot1 SUMO – yeast SUMO pathway inhibition in dose response; S. cerevisiae Mot1-301 galactose growth, ATP luminescence, 24 h; -100 = growth of slx-deleted rescue strain; shares compounds with SUMO Mot1 rescue; growth activity, percent, % at 42 µM; 2,300 tested, under 10 active;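 active = Signal drops as the depositor expects, and the fitted half-maximal dose is no more than ten times the top valid tested dose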;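 also: more negative values mean stronger growth rescue toward the control strain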
* hit, by the source's call; . = not tested or not shown; + = active, no number; [ ] = another dose, or the depositor's remark. Most compounds without a hit are left out; they make up all but 2.1% or so of the library.

SMILES | ARNT-TACC3 inh | UCH37 inh | Cardiac RTF inh | Efflux pump inh | RTF Ca sens act | SUMO Mot1 rescue | Yeast Mot1 SUMO
Cn1c(=O)n(CCOc2ccccc2Cl)c2ccccc21 | -4 | 6 | -2 | 0 | -5 | -6 | .
CC(=O)OCCn1c(C)[n+](CCOC(C)=O)c2cc(Cl)c(Cl)cc21 | -5 | 1 | -9 | -1 | 6 | 1 | .
O=[N+]([O-])c1cc(O)c2ncccc2c1 | . | 6 | . | 0 | . | -21 | .
O=C(NN=Cc1ccc([N+](=O)[O-])o1)C1CC1 | . | 13 | . | . | . | . | .
CCOC(=O)NN=C(C)c1ccc(Oc2ncccn2)cc1 | . | 3 | . | . | . | . | .
COc1c(C=NNC(=O)c2ccccc2O)c(CCN(C)C(C)=O)cc2c1OCO2 | . | 5 | . | . | . | . | .
C[C@]12CC[C@H](O)CC1=CCC1C2CC[C@@]2(C)C1CC[C@@H]2NC(=O)[C@@H](N)CO (stereo partly drawn) | 3 | 3 | -29 | . | 14 | . | .
CCc1nnc(NC(=O)c2cccc(S(=O)(=O)N3CCN(c4ccccc4)CC3)c2)s1 | 0 | 0 | 5 | 0 | 1 | 572* | 0
CCN(C(=S)NC(=O)c1ccco1)c1cccc2ccccc12 | 11 | -14 | 1 | 0 | -2 | 4 | .
Cc1cccc(NS(=O)(=O)c2ccc3[nH]c(=O)cc(C(=O)O)c3c2)c1 | 0 | . | 1 | 0 | 6 | 544* | 1[21 µM]
CN(C)C(=O)CN1C(=O)c2cccc3cccc1c23 | 5 | -20 | -1 | 0 | 0 | + | 0
CCCCOC(=O)/C(=C/C=C/c1ccccc1)NC(=O)c1ccccc1 | 11 | 2 | . | 0 | . | 815* | -1
NC(=S)NN=C1CCC(C2CCCCC2)CC1 (stereo not drawn) | 7 | 1 | 0 | . | -2 | . | .
CC(=O)NC(C)c1cc(Cl)c2ccccc2c1O (stereo not drawn) | -8 | 0 | -2 | 0 | 5 | -15 | .
Cc1ccccc1C=c1sc(=CC(=O)C(C)(C)C)[nH]c1=O | . | 3 | . | . | . | . | .
O=C(N/N=C/c1cccs1)c1cncc(Br)c1 | 1 | . | 3 | 0 | -6 | 470* | -1
CCOc1ccc(-c2c(C(=O)NN=Cc3ccc(OC(C)C)cc3)nnn2-c2nonc2N)cc1 | . | -11 | . | . | . | . | .
COc1ccc(C=NNC(=O)c2cc(OCC(F)(F)F)ccc2OCC(F)(F)F)cc1 | . | 3 | . | . | . | . | .
CCNCCNC(=O)c1c(O)c2c([nH]c1=O)CCCC2 | 3 | -1 | 13 | 0 | 10 | + | 0
O=C(Nc1ccc2nc(-c3ccc4nc[nH]c4c3)[nH]c2c1)c1cccs1 | -1 | 0 | 6 | 0 | -5 | 465* | 0
CCOC(=O)CC(C)=NNC(=O)CN(c1ccc(Br)cc1)S(=O)(=O)c1ccccc1 | . | 5 | . | . | . | . | .
Cc1ccc(-n2c(C)cc(/C=N/NC(=O)c3ccncc3)c2C)cc1C | 9 | . | 2 | 0 | 3 | 753* | 0
Cc1ccc(-c2csc3nnc(SCc4csc(C)n4)n23)cc1 | -3 | -2 | 0 | 0 | 4 | -16 | .
Cc1noc(C)c1S(=O)(=O)N1CCCC(C(=O)NCC2CCCO2)C1 (stereo not drawn) | . | 5 | -8 | 0 | -9 | + | 0
Nc1ccc(Cc2nc3c(ccc4ccccc43)[nH]2)cc1 | -3 | -2 | -2 | 0 | 5 | -11 | .
SMILES | ARNT-TACC3 inh | UCH37 inh | Cardiac RTF inh | Efflux pump inh | RTF Ca sens act | SUMO Mot1 rescue | Yeast Mot1 SUMO
Cc1cc(OCC(=O)OCC(=O)NCCN2C(=O)CSC2=O)ccc1Cl | -5 | 4 | 6 | 0 | -5 | 26 | .
COc1ccc(NN=Nc2ccc([N+](=O)[O-])cc2)cc1 | 6 | 3 | 1 | 0 | -1 | 16 | .
COc1ccc(C=NNc2ncccc2[N+](=O)[O-])c(OC)c1 | . | 15 | . | . | . | . | .
O=C1c2ccccc2S(=O)(=O)N1Cc1cc(=O)n2ccsc2n1 | . | . | -6 | 0 | -3 | 383* | 1
Nc1ccc(C(=O)NN=Cc2cn(Cc3ccccc3)c3ccccc23)cc1 | . | -12 | . | . | . | . | .
COC(=O)[C@@]12CCCCN1[C@H](c1ccc(-c3ccc(C(C)=O)cc3)cc1)[C@@H]1C(=O)N(C)C(=O)[C@@H]12 | 2 | . | -10 | 0 | -6 | 737* | 1
CCOc1c(Cl)cc(CNCC(C)C)cc1OC | 4 | 5 | -8 | 1 | 4 | 70 | .
COc1ccc(CN2CCCCCC2)cc1 | -5 | 5 | -9 | 0 | 1 | 487* | 0
C/C(=N\N=C(c1ccccc1)c1ccccc1)c1ccco1 | 11 | . | 16 | 0 | -2 | 576* | 0
Cc1nnc(NN=CC2CC=CCC2)[nH]c1=O (stereo not drawn) | . | 4 | . | . | . | . | .
COc1cccc(Cn2cnc3c(NS(=O)(=O)c4cccc(Cl)c4Cl)c(C)c(C)cc32)c1 | -7 | -1 | 1 | 0 | -3 | 411* | -1
Cc1ccccc1OCC(=O)NN=Cc1cccc2cccnc12 | . | 1 | . | . | . | . | .
CC1(C)CC(=O)CC(=NNC(=S)NCc2ccccc2)C1 | . | 5 | . | . | . | . | .
Cc1nn(-c2cccc(Cl)c2)c(Cl)c1C=NNC(=O)c1cccs1 | . | 0 | . | . | . | . | .
CC1(C)CNc2cc([N+](=O)[O-])ccc2S1 | -25 | 26* | 4 | 0 | -2 | 810* | 2
CCN1C(=O)/C(=C/c2cccs2)SC1=NS(=O)(=O)c1ccc(C)cc1 | . | 4 | . | . | . | . | .
CC1(C)[N+]([O-])=C2C(=NO)c3ccccc3C2=[N+]([O-])C1(C)C | . | 0 | . | . | . | . | .
Cc1cc([N+](=O)[O-])nn1CC(=O)NNC(=S)Nc1ccc([N+](=O)[O-])cc1 | 14 | 15 | 1 | 0 | -1 | 672* | 0
N#CC1=C(N)Nc2ncnn2C1c1ccc([N+](=O)[O-])cc1 (stereo not drawn) | 12 | 6 | -2 | 0 | -1 | 599* | 0
CCCCOc1ccc(CSC(=N)N)cc1Cl | -9 | . | -6 | 0 | -4 | 467* | -1
Nc1nnnn1N=C/C=C/c1ccccc1 | . | 4 | . | . | . | . | .
COc1ccc(CCNC(=O)CC2C(=O)NCCN2CC(C)(C)C)cc1 (stereo not drawn) | 5 | -2 | -3 | 0 | 1 | 770* | 0
CCOC(=O)CNC(=O)c1cccnc1 | 11 | 3 | 3 | 0 | -3 | + | 0
COC(=O)c1ccc(C=NNc2nc(-c3ccccc3)cs2)cc1 | . | -13 | . | . | . | . | .
CN(CCOc1ccc(Cl)cc1)CC(=O)Nc1ccc(OC(F)F)cc1 | -2 | 3 | 2 | 0 | 3 | 403* | -1
C/C(=N\N1CCN(Cc2ccccc2Cl)CC1)c1ccc([N+](=O)[O-])cc1 | 12 | . | 1 | 0 | 2 | 832* | 1
COC(=O)Nc1ccc(S(=O)(=O)N2CCCC(C(=O)NC3CCS(=O)(=O)C3)C2)cc1 (stereo not drawn) | 1 | 5 | 5 | 0 | 15 | 387* | 0
